Assay results published in ChEMBL document CHEMBL2016576, “Design, synthesis and structure-activity-relationship of 1,5-tetrahydronaphthyridines as CETP inhibitors” (Bioorg Med Chem Lett, 2012).

How the values were obtained:
[1] = Clearance in beagle dog at 1 mg/kg, iv and 3 mg/kg, po after 72 hrs; type: ADME, organism-based, Canis lupus familiaris; details: in vivo
[2] = Clearance in cynomolgus monkey at 1 mg/kg, iv and 3 mg/kg, po after 72 hrs; type: ADME, organism-based, Macaca fascicularis; details: in vivo
[3] = Oral bioavailability in beagle dog at 3 mg/kg after 72 hrs; type: ADME, organism-based, Canis lupus familiaris; details: in vivo
[4] = Oral bioavailability in cynomolgus monkey at 3 mg/kg after 72 hrs; type: ADME, organism-based, Macaca fascicularis; details: in vivo
cortisol synthase mRNA = test: Induction of cortisol synthase mRNA level in human NCI-H295 cells by in vitro branched DNA method relative to control; type: cell-based; details: read-out: FC
Summary of the method: (§1)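 Human adrenal H295 cells were assayed in vitro. CYP11B2 (aldosterone synthase) and CYP11B1 (cortisol synthase) mRNA were quantified by branched DNA, and induction was expressed relative to untreated control.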

[5] = biological target: T1, Cholesteryl ester transfer protein (Homo sapiens, UniProt P11597); test: Inhibition of CETP in human plasma assessed as reduction in fluorescent intensity by fluorescence analysis
T1 sequence (P11597 whole entry): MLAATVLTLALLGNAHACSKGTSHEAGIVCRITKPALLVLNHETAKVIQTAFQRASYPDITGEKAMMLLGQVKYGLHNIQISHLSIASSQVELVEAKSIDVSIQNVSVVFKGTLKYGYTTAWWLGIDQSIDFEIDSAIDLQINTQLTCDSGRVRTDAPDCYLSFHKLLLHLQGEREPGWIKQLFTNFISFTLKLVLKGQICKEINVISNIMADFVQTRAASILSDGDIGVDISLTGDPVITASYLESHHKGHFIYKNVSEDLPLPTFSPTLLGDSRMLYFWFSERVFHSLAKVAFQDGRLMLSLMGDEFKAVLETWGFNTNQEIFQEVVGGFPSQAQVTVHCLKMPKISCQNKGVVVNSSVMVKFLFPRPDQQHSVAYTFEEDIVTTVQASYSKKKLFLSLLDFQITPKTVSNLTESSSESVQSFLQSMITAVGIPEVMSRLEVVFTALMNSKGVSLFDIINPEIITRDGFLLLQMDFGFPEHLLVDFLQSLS

Mus musculus [6] = test: Ex-vivo inhibition of CETP activity in transgenic mouse harboring human CETP/human ApoA1 gene at 30 mg/kg, po measured after 8 hrs; type: functional
Summary of the method: (§2)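 Male hCETP/hApoA1 heterozygous dual transgenic mice given 30 mg/Kg orally in corn oil (79.5%)/oleic acid (20%)/labrafil (0.5%); blood taken over an 8 h time course; serum tested ex vivo for CETP activity and in vivo serum HDL-c measured.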

[7] = Clearance in Sprague-Dawley rat at 1 mg/kg, iv and 3 mg/kg, po after 72 hrs; type: ADME, organism-based; details: in vivo
Mus musculus [8] = test: Increase in HDL-cholesterol level in transgenic mouse harboring human CETP/human ApoA1 gene at 30 mg/kg, po measured after 8 hrs; type: functional; summary of the method: as §2
[9] = Oral bioavailability in Sprague-Dawley rat at 3 mg/kg after 72 hrs; type: ADME, organism-based; details: in vivo
[10] = test system: aldosterone synthase mRNA; test: Induction of aldosterone synthase mRNA level in human NCI-H295 cells by in vitro branched DNA method relative to control; type: cell-based; details: read-out: FC; summary of the method: as §1
[11] = Induction of cortisol synthase mRNA level in human NCI-H295 cells by in vitro branched DNA method; type: cell-based

clearance [1] [mL/min/kg] | clearance [2] [mL/min/kg] | bioavailability [3] [%] | bioavailability [4] [%] | fold induction (cortisol synthase mRNA) | IC50 [5] [nM] | clearance [7] [mL/min/kg] | bioavailability [9] [%] | fold induction [10] | Structure (SMILES) | inhibition in vivo at 30 mg/kg (Mus musculus [6]) [%] | Activity (Mus musculus [8]) [%] | Activity [11]
1.5 | 0.7 | 49 | 18 | 10 | 23 | 5.5 | 31 | 10 | CC[C@@H]1C[C@H](N(Cc2cc(C(F)(F)F)cc(C(F)(F)F)c2)c2nnn(C)n2)c2nc(C(F)(F)F)ccc2N1C(=O)OC(C)C | 91.6 | 134 | 
 | 2.2 |  | 32 |  | 22 | 16.4 | 18 |  | CC[C@@H]1C[C@H](N(Cc2cc(C(F)(F)F)cc(C(F)(F)F)c2)c2nnn(C)n2)c2nc(C)ccc2N1C(=O)OC(C)C | 105 | 147.8 | 
 |  |  |  |  |  |  |  |  | CCOC(=O)N1c2ccc(C(F)(F)F)cc2[C@@H](N(Cc2cc(C(F)(F)F)cc(C(F)(F)F)c2)C(=O)OC)C[C@H]1CC [TORCETRAPIB] |  |  | Toxic
